Laboratory results reported in ChEMBL document CHEMBL2021796, “Synthesis and biological evaluation of a series of thieno-expanded tricyclic purine 2'-deoxy nucleoside analogues” (Bioorg Med Chem, 2012).

System: Vaccinia virus
Assay: Antiviral activity against Vaccinia virus infected in HEL cells assessed as inhibition of virus-induced cytopathogenicity
Type: functional, organism-based
Conditions: Orthopoxvirus vaccinia
Outline: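 Confluent HEL, Vero or HeLa monolayers were infected with 100 CCID50 of virus while exposed to fivefold serial dilutions of compound. Virus-induced cytopathicity was scored when it reached completion in untreated infected controls. The EC50 is the concentration that inhibits cytopathicity by 50%.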

Row | SMILES | EC50 [µM]
1 | Nc1ncnc2c1sc1ncn([C@H]3C[C@H](O)[C@@H](CO)O3)c12 | > 20
2 | NC(=O)c1ncn([C@@H]2O[C@H](CO)[C@@H](O)[C@H]2O)n1 [RIBAVIRIN] | > 250
3 | Nc1nc2c(sc3ncn([C@H]4C[C@H](O)[C@@H](CO)O4)c32)c(=O)[nH]1 | > 100
